Legend:
[1] = Second order rate constant was determined for the reaction of compound with GSH in phosphate buffer at a pH of 8.5
How it was run: (§1)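 Test compound and GSH reacted in phosphate buffer at 37 °C, pH 7.5 for lines 2 and 3 and pH 8.5 for line 4. Aliquots were taken at set times and quenched into phosphate buffer containing 0.2 mM Ellman's reagent (DTNB). Unreacted GSH was measured by UV absorbance at 412 nm. Second-order rate constant k₂ for nucleophilic GSH addition is given in mM⁻¹ h⁻¹.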

[2] = Partition coefficient in octanol to water system; format: physicochemical
[3] = Second order rate constant determined for the reaction of compound with GSH in phosphate buffer at a pH of 7.5; how it was run: as §1
[4] = Second order rate constant was determined for the reaction of compound with GSH in phosphate buffer at a pH of 7.5; how it was run: as §1

## CC(=O)OC(CC#CCS(=O)(=O)c1ccc([N+](=O)[O-])cc1)Cn1ccnc1[N+](=O)[O-] (stereo not given)
[1]
  k2: 17 m M-1 hr-1
[2]
  Po/w: 15
[3]
  k2: 3 m M-1 hr-1

## O=C(O)CCC(=O)OC(CC#CCS(=O)(=O)c1ccc([N+](=O)[O-])cc1)Cn1ccnc1[N+](=O)[O-] (stereo not given)
[1]
  k2: 8.6 m M-1 hr-1
[2]
  Po/w: 2.2
[4]
  k2: 1.1 m M-1 hr-1

## CC(=O)OC(CC#CCS(=O)(=O)c1ccccc1)Cn1ccnc1[N+](=O)[O-] (stereo not given)
[1]
  k2: 0.7 m M-1 hr-1
[2]
  Po/w: 22.2
[4]
  k2: 0.2 m M-1 hr-1

## CC(=O)OC(CC#CCSc1ccc([N+](=O)[O-])cc1)Cn1ccnc1[N+](=O)[O-] (stereo not given)
[1]
  k2: 0.8 m M-1 hr-1

Source: ChEMBL document CHEMBL1146746, “Propargylic sulfones possessing a 2-nitroimidazole function: novel hypoxic-cell radiosensitizers with intracellular non-protein thiol depletion ability” (Bioorg Med Chem Lett, 2004)
